CSN deneddyl inh: inhibitors of human CSN-mediated cullin deneddylation; Q92905; Purified CSN, SCF-Nedd8-OG deneddylation, fluorescence polarization; inhibition, % at 12.5 µM; 360,000 compounds, 0.38% hits;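 active = pattern-corrected inhibition above about 35%, with an unprinted fluorescence ratio check between 0.5 and 1.5, limit read from the data, passing the limit was not always enough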;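 also: 0% = enzyme with substrate and 100% = substrate without enzyme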
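Assay system: HEK293T-derived human Csn5 enzyme; quantity: 0.24 nM enzyme; medium: Tris/NaCl/DTT buffer, pH 7.5; also added: substrate SCFSkp2-Nedd8OG, 10 nM; doses: 12.5 µM compound; schedule: 90 min reaction at room temperature; signal: FP; read-out: % inhibition of substrate cleavage by Csn5; benchmarks: substrate-only high control, full reaction low control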
Myeloid diff MLP: promotes myeloid progenitor differentiation | ER-HoxA9 myeloid progenitors, lysozyme-GFP differentiation, flow cytometry | calls only at 10 µM | 360,000 compounds, 1% hits;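 active = normalized GFP-positive differentiation at or above the plate's own cutoff, the solvent-only control mean plus 3 SD; inconclusive = no clear call, values can overlap the other calls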;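 also: cells exposed to compound for four days before flow analysis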
Exocytosis inh: lytic granule exocytosis inhibition; 360,000 compounds, 0.66% hits; TALL-104 LAMP-1 surface exposure, flow cytometry; cells stimulated with thapsigargin and PMA; inhibition, % at 10 µM;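 active = inhibition above about 55%, limit read from the data; inconclusive = no clear call, values can overlap the other calls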
HNF4A DNA FP: change in binding of human HNF4 alpha to DNA. 360,000 compounds, 0.3% hits. P41235. HNF4a-FITC DNA binding, fluorescence polarization, 1 h. AID 1224865. activity change, % at 10 µM; in the data active = activity change above about 30%, passing the limit was not always enough
Target sequence (P41235 whole entry, looked up): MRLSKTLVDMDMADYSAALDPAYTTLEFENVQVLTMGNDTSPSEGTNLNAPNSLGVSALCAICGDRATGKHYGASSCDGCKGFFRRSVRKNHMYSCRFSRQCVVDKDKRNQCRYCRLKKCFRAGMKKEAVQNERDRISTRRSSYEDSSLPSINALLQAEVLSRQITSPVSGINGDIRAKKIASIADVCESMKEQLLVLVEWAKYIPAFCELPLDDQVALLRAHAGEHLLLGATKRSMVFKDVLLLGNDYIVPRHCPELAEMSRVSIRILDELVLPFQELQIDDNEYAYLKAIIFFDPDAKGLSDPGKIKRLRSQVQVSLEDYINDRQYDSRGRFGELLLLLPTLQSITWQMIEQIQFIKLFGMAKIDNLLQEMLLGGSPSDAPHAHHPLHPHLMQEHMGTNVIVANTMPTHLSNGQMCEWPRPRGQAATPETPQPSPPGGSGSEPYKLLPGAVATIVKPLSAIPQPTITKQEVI
Myeloid diff CP1: myeloid differentiation induction | shares compounds with Myeloid diff MLP | ER-HoxA9 myeloid progenitors, GFP/Mac1 double-positive flow | calls only | 2,300 compounds, 2% hits | AID 651706;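 active = share of green or green-and-red cells above 9 and 9% in run 1 or 4 and 3% in run 2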
GFP autofluor: counter-screen for myeloid differentiation promoters: compound fluorescence | 2,300 compounds, 7.4% hits | fluorescence response, % (concentration not given with the values) | AID 651707 | shares compounds with Myeloid diff MLP | ER-HoxA9 myeloid progenitors, no estrogen, GFP autofluorescence flow cytometry; vehicle wells 0%, positive control 100%;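 active = over 5% cells positive for green fluorescent reporter, or over 2% positive for both it and APC stain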;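 also: range taken on the double positive population between DMSO and positive control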
* marks the source's active call; other numbers are inactive results; i = inactive; ? = inconclusive; . = not tested or not shown; + = active, no number. The list is not random: actives were taken first. Their share in the collection is about 2.2%.

SMILES | CSN deneddyl inh | Myeloid diff MLP | Exocytosis inh | HNF4A DNA FP | others
CN1C(=O)NC(=O)C(N=Nc2ccc(Cl)cc2)C1=O (stereo not drawn) | -3 | i | 31 | 6
O=C(Cc1cc(=O)oc2cc(O)ccc12)NN=Cc1ccc(N(CCCl)CCCl)cc1 | 10 | i | 2 | 5 | Myeloid diff CP1=i;GFP autofluor=0
COCCCn1c(N)c(C(=O)NCCC(C)C)c2nc3ccccc3nc21 | 37* | i | 3 | 2
CN1C(=O)/C(=C/c2cccn2-c2ccc3ccccc3c2)C(=O)NC1=S | 6 | i | 98* | -7
c1ccc2c(CN3CCCCCCC3)c[nH]c2c1 | -3 | + | 9 | 5
CCn1ccnc1CN1CCCC(C(=O)c2ccc(SC)cc2)C1 (stereo not drawn) | -2 | + | -13 | -1
CN(C)c1ccc(NC(=O)CN2C(=O)CN=C(c3ccccc3)c3ccccc32)cc1 | -1 | + | 1 | 4
O=C1NC(=O)N(c2ccccc2)C(=O)/C1=C/c1coc2ccc(O)cc2c1=O | 3 | + | -2 | 6
COc1ccc(OC)c(NC2=NCCCS2)c1 | 1 | + | 0 | -1
COc1cc(C=NNC(=S)Nc2ccc(S(=O)(=O)N3CCCCC3)cc2)cc(OC)c1OC | 5 | i | 0 | 1
COc1cccc(-n2c(/C=C/c3ccc(O)c(O)c3)nc3ccccc3c2=O)c1 | 32 | i | 6 | 57*
C=CCn1c(=O)c(C=Nc2c(OC)cccc2[N+](=O)[O-])c(O)n(CCCC)c1=O | 10 | i | -3 | 21
COC(=O)C1=C(c2ccc(OC(F)(F)F)cc2)C[C@@H]2CC[C@H]1N2C(=O)NCCc1ccccc1 | -3 | i | 8 | 1
CCCOP(=O)(OCCC)C(NC(=O)c1cc(OC)c(OC)c(OC)c1)c1ccccc1 (stereo not drawn) | -7 | i | -1 | 129*
CN1CC=C(c2c[nH]c3ccccc23)CC1 | -3 | + | 3 | 7
O=C(NCC(c1cccnc1)N1CCN(c2ccc(F)cc2)CC1)Oc1ccccc1 (stereo not drawn) | 6 | i | 2 | 1 | Myeloid diff CP1=i;GFP autofluor=2
CC(C)c1ccc(-n2c(O)c(C=NCCN3CCNCC3)c(=O)[nH]c2=S)cc1 | 3 | + | 1 | 2
CCN(CC)c1ccc(/C=C/[N+](=O)[O-])cc1 | 23 | i | 71* | 3
N#C/C(=C\c1ccc(O)cc1)C(=O)O (tested in a mixture with another compound) | 0 | + | -3 | 3
Clc1cccc(NC2=NCCS2)c1 | 3 | i | -9 | -3
CC(=O)c1cn(Cc2ccccc2F)c2ccccc12 | 1 | i | -20 | -2
Nc1c(C(=O)NCc2ccco2)c2nc3ccccc3nc2n1Cc1ccc(F)cc1 | 33 | + | 3 | 8
COc1ccc(CN2C(=O)C(CC(=O)NCc3ccco3)CC(C(=O)N(C)C)=C2C)cc1 (stereo not drawn) | -4 | i | 5 | -2
CCCCCn1c(=O)c(C(=O)Nc2ccccc2Cl)c(O)c2ccccc21 | 0 | + | -4 | 2 | Myeloid diff CP1=i;GFP autofluor=0
O=C1CC(=O)N(Cc2ccccc2)C(=O)N1Cc1ccccc1 | 36* | i | 0 | 52*
SMILES | CSN deneddyl inh | Myeloid diff MLP | Exocytosis inh | HNF4A DNA FP | others
O=P(O)(O)CN1CCNCCN(CP(=O)(O)O)CCNCC1 | -5 | . | -5 | -4
COc1cc(C=C2C(=O)NC(=O)NC2=O)ccc1OCc1ccc([N+](=O)[O-])cc1 | 1 | i | -3 | 0
Cc1cccc(OCCn2cccc2/C=C2/C(=O)NC(=O)N(Cc3ccco3)C2=O)c1 | 43 | i | 25 | -4
O=c1c2ccccc2nc(-c2ccc(-c3ccccc3)cc2)n1-c1ccncc1 | 1 | i | -4 | 1
CCN(CC)c1ccc(C=C2C(=O)N(C)C(=S)N(C)C2=O)o1 | 133 | i | 0 | 147
COc1ccccc1-n1c(-c2ccccc2Cl)nc2ccccc2c1=O | 2 | i | 0 | 2
Cc1ccc(-n2c(O)c(/C=C/C=Nc3ccccc3)c(=O)[nH]c2=O)cc1 | 27 | i | -1 | 71* | Myeloid diff CP1=i;GFP autofluor=5
CC=C(C)C1(CCC)C(=O)NC(=S)NC1=O | -1 | i | -6 | 0
CCOC(=O)[C@@]1(C#N)[C@@H]2C=CC(C(N)=O)=CN2[C@@H](C(N)=O)[C@@H]1c1cccc(Cl)c1 | -10 | + | 1 | -7
CC(C)CCn1c(=O)c(C(=O)Nc2ccccc2S(N)(=O)=O)c(O)c2ccccc21 | 3 | i | 0 | 1 | Myeloid diff CP1=i;GFP autofluor=8.6*
Nc1c(C(=O)OC2CCCCC2)c2nc3ccccc3nc2n1CC1CCCO1 (stereo not drawn) | -1 | i | 4 | 2
O=[N+]([O-])/C=C/c1c(Cl)cccc1Cl | 0 | + | 32 | 2
Cc1ccccc1NC(=O)c1cc(-c2ccccc2)n(CCCN2CCOCC2)c1C | 3 | i | 19 | 2
O=C1CC(=O)N(Cc2ccccc2)C(=O)N1 | 3 | i | -4 | 5
CCOC(=O)C1C(OC(=O)c2ccccc2)CC2CCC1N2C (stereo not drawn) | -1 | . | 8 | 2
COc1ccc2c3c([nH]c2c1)C(C)=NCC3 | 12 | + | 1 | 30
O=C1NC(=O)N(c2ccccc2)C(=O)/C1=C/c1ccoc1 | 44* | i | -3 | 10
C[C@@H]1CN([C@@H](C)CO)C(=O)CCCn2nncc2CO[C@@H]1CN(C)C(=O)Oc1cccc2ccccc12 | 2 | i | -8 | -2
CCOc1ccc(-n2c(-c3cccs3)nc3ccccc3c2=O)cc1 | -8 | i | 0 | 1
C1=C(c2c[nH]c3ccccc23)CCN(Cc2ccccc2)C1 | 3 | ? | 0 | 3
O=C1CCC[C@@H]2C[C@@]3(C[C@@H]4CCN1[C@H]24)Nc1cc(Cl)ccc1NC3=NCc1ccccc1 | -2 | i | 3 | -5
Cc1cccc(CC(c2cccc(C)c2)N(C)C)c1 (stereo not drawn) | 1 | i | 5 | 1
COc1ccc(Cn2c(O)c(C=NCCCn3ccnc3)c(=O)[nH]c2=O)cc1 | 2 | i | 0 | 1
COc1ccc(N2C(=O)NC(=O)/C(=C\c3cn(C)c4ccccc34)C2=O)cc1 | 14 | i | -13 | 108*
COC(=O)C1=COC(C)C2CN3CCc4c([nH]c5cc(OC)ccc45)C3CC12 (stereo not drawn) | -11 | i | -3 | -4
CCCCn1c(=O)c(C(=O)Nc2cnccn2)c(O)c2ccccc21 | -5 | + | 1 | -1
